Source: ChEMBL document CHEMBL1124558, “Differential effects of a series of hydroxamic acid derivatives on 5-lipoxygenase and cyclooxygenase from neutrophils and 12-lipoxygenase from platelets and their in vivo effects on inflammation and anaphylaxis” (J Med Chem, 1989)

What was measured:
[1] = target: T1, Arachidonate 12-lipoxygenase (Rattus norvegicus) (UniProt Q02759); experiment: In vitro inhibitory activity against rat platelet 12-lipoxygenase at 100 uM
T1 sequence (whole entry): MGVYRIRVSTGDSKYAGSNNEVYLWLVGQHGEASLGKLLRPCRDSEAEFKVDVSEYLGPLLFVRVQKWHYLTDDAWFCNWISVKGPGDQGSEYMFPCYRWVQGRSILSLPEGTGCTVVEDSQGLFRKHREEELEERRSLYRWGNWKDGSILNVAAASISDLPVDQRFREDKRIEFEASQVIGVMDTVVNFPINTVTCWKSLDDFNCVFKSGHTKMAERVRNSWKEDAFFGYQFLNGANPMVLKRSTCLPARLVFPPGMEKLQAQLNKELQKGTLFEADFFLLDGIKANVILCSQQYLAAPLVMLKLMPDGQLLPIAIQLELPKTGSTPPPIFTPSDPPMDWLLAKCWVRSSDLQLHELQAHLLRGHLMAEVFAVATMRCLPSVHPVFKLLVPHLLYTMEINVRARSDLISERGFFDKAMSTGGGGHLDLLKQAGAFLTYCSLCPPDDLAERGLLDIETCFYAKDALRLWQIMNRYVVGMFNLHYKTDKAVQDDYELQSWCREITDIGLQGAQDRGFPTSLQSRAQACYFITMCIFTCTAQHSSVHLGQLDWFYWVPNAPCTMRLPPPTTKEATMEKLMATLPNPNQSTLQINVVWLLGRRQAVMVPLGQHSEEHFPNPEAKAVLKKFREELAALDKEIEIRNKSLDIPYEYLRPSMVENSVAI
Outline: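 Cell-free cytosolic 12-lipoxygenase from Sprague-Dawley rat platelets (0.4 mg/mL), preincubated 5 min at 30 °C with compound in DMSO (≤0.1% final), 25 mM Tris pH 7.4, 1 μM indomethacin, 100 μM glutathione; reaction started with 6 μM [14C]arachidonic acid and quenched with citric acid/NDGA after 3 min. 12-HETE isolated by TLC and counted by scintillation; % inhibition, duplicate.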

Cyclooxygenase [2] = target: T2, Cyclooxygenase (Rattus norvegicus, UniProt P35355+Q63921); experiment: (§1) In vitro inhibitory activity against rat polymorphonuclear leukocyte Prostaglandin G/H synthase; assay type: functional
T2 sequence (P35355 whole entry): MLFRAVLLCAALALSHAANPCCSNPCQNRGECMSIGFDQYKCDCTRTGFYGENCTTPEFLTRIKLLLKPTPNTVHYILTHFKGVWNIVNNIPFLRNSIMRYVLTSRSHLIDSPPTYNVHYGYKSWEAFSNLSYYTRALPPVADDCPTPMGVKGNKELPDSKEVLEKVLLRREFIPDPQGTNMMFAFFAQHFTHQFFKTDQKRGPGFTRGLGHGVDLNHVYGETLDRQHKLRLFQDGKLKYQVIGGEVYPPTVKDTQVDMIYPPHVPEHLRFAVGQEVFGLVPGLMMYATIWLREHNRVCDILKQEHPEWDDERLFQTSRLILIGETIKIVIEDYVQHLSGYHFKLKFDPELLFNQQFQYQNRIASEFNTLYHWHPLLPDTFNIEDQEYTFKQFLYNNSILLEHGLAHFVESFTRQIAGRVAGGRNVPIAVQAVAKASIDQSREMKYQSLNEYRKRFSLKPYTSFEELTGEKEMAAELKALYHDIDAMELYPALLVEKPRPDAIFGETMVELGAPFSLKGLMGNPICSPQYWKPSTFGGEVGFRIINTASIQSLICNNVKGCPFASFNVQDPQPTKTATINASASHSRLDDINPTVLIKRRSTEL
T2 sequence (Q63921 whole entry): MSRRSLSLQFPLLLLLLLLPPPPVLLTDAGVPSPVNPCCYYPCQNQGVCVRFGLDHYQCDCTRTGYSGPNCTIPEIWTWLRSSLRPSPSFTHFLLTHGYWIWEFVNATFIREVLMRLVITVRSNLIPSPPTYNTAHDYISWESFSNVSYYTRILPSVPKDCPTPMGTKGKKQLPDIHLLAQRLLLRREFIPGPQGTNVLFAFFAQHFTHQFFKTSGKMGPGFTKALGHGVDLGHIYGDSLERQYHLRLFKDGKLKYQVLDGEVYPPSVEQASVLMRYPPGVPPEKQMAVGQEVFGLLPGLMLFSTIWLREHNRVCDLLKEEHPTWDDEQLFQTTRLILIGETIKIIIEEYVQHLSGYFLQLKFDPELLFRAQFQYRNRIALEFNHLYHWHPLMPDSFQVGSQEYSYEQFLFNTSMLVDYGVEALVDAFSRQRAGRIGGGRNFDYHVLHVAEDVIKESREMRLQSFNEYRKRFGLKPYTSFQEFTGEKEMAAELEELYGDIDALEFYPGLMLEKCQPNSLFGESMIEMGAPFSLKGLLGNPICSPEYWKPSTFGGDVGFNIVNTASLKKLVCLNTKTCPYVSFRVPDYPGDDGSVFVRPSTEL
Outline: (§2)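 Glycogen-elicited peritoneal PMNs from Sprague-Dawley rats were homogenized at 0 °C in 0.1 M Tris-HCl pH 8.2 with 10 μM NDGA. Compound (DMSO ≤0.1%) was preincubated 5 min at 37 °C, then 8 μM [14C]arachidonic acid with 4 mM glutathione and epinephrine was added for 10 min. TxB2 and PGF2α were measured by TLC and scintillation counting.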

Cyclooxygenase [3] = target: T2, Cyclooxygenase; experiment: (§3) In vitro inhibitory activity against rat polymorphonuclear leukocyte Prostaglandin G/H synthase at 100 uM; assay type: protein assay; outline: as §2
[4] = target: T3, Polyunsaturated fatty acid 5-lipoxygenase (Rattus norvegicus) (UniProt P12527); experiment: In vitro inhibitory activity against polymorphonuclear leukocyte 5-lipoxygenase in rat cell at 10 uM
T3 sequence (whole entry): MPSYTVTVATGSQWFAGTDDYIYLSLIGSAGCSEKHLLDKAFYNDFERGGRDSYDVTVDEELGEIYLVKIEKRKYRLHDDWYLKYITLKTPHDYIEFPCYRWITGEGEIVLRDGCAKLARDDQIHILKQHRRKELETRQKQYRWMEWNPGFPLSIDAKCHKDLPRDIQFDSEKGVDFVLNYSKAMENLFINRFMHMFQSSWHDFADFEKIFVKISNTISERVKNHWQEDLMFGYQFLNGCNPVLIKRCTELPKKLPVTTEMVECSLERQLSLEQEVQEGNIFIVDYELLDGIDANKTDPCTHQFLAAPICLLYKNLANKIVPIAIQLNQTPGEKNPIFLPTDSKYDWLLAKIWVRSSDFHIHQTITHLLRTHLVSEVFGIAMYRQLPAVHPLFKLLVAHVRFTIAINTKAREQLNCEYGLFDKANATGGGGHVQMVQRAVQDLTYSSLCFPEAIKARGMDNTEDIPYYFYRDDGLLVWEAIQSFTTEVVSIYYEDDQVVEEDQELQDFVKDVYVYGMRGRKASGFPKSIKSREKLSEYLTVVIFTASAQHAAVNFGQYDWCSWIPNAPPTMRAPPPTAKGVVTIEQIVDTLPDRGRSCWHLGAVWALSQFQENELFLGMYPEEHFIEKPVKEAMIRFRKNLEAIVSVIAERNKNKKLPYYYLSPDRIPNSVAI
Outline: (§4)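 Intact glycogen-elicited peritoneal PMNs pooled from 4–5 Sprague-Dawley rats (250 g), preincubated 5 min at 30 °C with compound in DMSO (≤0.1% final) plus 1 μM indomethacin. Challenge with [14C]arachidonic acid (4 μM) and A23187 (0.8 μM) for 3 min. Extraction, TLC, 5-HETE by scintillation counting.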

Cavia porcellus [5] = experiment: In vivo inhibitory activity against guinea pig systemic anaphylaxis when administered a compound dose (60 mg/kg) perorally; assay type: functional; details: po
Outline: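 Male Hartley guinea pigs sensitised ip with ovalbumin (2.7 mg/kg) plus LPS adjuvant, then challenged 2 weeks later with 1% ovalbumin aerosol for 30 s. Pretreated with pyrilamine, indomethacin and propranolol 20 min before challenge. Compound given in PEG 400 1 h before challenge.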

Cyclooxygenase [6] = target: T2, Cyclooxygenase; experiment: In vitro inhibitory activity against polymorphonuclear leukocyte cyclooxygenase; assay type: protein assay; outline: as §2
Mus musculus [7] = experiment: In vivo inhibition of mouse ear inflammation; assay type: functional; design: concentration or dose not given beside the values
Outline: (§5)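 Compound or ethanol vehicle applied topically to one ear of male DBA/2J mice 60 min before arachidonic acid (2 mg/ear). […] Groups of 5 mice.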

Cavia porcellus [8] = organism: Cavia porcellus; experiment: Inhibitory activity against Leukotriene-D4 induced contractions; assay type: functional
Cavia porcellus [9] = organism: Cavia porcellus; experiment: Inhibitory activity against Leukotriene C4 induced contractions; assay type: functional
Cyclooxygenase [10] = target: T2, Cyclooxygenase; experiment: In vitro inhibitory activity against rat polymorphonuclear leukocyte cyclooxygenase; assay type: protein assay; outline: as §2
[11] = target: T4, Cysteinyl leukotriene receptor 1 (Cavia porcellus, UniProt Q2NNR5); experiment: Activity to bind against [3H]LTD4 radioligand in guinea pig
T4 sequence (Q2NNR5 whole entry): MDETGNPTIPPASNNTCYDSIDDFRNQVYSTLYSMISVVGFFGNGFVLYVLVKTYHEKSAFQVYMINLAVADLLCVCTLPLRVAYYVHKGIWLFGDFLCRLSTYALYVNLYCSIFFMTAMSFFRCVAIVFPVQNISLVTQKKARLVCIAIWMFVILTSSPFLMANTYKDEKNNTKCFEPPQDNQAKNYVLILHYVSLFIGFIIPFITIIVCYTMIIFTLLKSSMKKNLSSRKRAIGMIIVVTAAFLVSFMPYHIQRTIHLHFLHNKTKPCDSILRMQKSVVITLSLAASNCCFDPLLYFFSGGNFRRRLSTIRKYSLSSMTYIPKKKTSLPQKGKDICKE

[12] = target: T5, Polyunsaturated fatty acid 5-lipoxygenase (Homo sapiens, UniProt P09917); experiment: In vitro inhibition of polymorphonuclear leukocyte derived human 5-lipoxygenase
T5 sequence (P09917 whole entry): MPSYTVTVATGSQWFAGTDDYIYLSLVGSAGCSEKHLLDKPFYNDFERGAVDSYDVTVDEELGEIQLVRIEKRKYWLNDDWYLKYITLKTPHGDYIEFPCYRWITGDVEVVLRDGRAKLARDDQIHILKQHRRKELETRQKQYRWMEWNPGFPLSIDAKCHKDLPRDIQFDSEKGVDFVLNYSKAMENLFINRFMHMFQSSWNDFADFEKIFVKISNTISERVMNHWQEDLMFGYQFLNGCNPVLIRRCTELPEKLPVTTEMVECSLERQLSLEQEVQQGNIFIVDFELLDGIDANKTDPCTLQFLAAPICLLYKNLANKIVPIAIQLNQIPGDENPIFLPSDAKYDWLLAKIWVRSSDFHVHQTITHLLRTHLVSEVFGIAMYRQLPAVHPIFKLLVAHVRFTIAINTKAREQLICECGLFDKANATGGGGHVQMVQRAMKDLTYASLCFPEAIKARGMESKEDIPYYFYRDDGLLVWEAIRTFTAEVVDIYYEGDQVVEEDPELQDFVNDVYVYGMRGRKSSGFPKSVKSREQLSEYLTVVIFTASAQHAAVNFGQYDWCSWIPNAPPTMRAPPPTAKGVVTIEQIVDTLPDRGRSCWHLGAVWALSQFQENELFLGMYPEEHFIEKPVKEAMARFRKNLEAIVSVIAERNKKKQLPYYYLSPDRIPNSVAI
Outline: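 PMNs from venous blood of healthy volunteers, isolated by dextran sedimentation and Percoll gradient (>90% pure) and held in Ca/Mg PBS with 1 mg/mL glucose and 1 μM indomethacin. Challenged with calcium ionophore and [14C]arachidonic acid for 3 min. 5-HETE measured by TLC and scintillation counting; IC50 read graphically.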

[13] = target: T6, Cyclooxygenase (Rattus norvegicus) (UniProt P35355+Q63921); experiment: as §3; assay type: functional; outline: as §2
[14] = target: T7, Polyunsaturated fatty acid 5-lipoxygenase (Rattus norvegicus, UniProt P12527); experiment: In vitro inhibition of rat polymorphonuclear leukocyte 5-lipoxygenase; outline: as §4
T7 sequence (P12527 whole entry): T3 sequence (whole entry)

Mus musculus [15] = experiment: In vivo inhibitory activity against mouse ear inflammation when administered a compound dose (1 mg/ear); assay type: functional; outline: as §5
[16] = target: T6, Cyclooxygenase (Rattus norvegicus); experiment: as §1; assay type: protein assay; details: concentration not given here; outline: as §2

| SMILES | inhibition [1] | Ki [11] | IC50 [12] | IC50 [14] | inhibition in vivo at 60 mg/kg (Cavia porcellus [5]) | Inhibition (Mus musculus [7]) | further results |
| --- | --- | --- | --- | --- | --- | --- | --- |
| O=C(O)CCCCN(O)C(=O)Cc1ccc(OCc2ccccc2)cc1 | – | – | – | – | – | – | Inhibition (Cyclooxygenase [3]): 50%; inhibition [4]: 21% |
| CN(O)C(=O)Cc1ccc(OCc2ccccc2)cc1 | – | > 100 µM | – | – | 83% | 65% | IC50 (Cyclooxygenase [6]): < 10 µM; IC50 (Cavia porcellus [8]): 5 µM; IC50 (Cavia porcellus [9]): 4.2 µM; IC50 (Cyclooxygenase [10]): 9 µM |
| O=C(Cc1ccc(OCc2ccccc2)cc1)N(O)Cc1ccccc1 | 47% | – | 0.12 µM | 0.1 µM | – | 37% | inhibition [13]: 32% |

More lines, main results first:

| inhibition [1] | Ki [11] | IC50 [12] | IC50 [14] | SMILES | inhibition in vivo at 60 mg/kg (Cavia porcellus [5]) | Inhibition (Mus musculus [7]) | further results |
| --- | --- | --- | --- | --- | --- | --- | --- |
| < 10% | – | – | – | O=C(c1ccc(OCc2ccccc2)cc1)N(O)CCc1ccccc1 | – | – | IC50 (Cyclooxygenase [2]): 75 µM |
| – | 1 µM | 1 µM | 0.35 µM | CN(O)C(=O)Cc1ccc(OCc2ccc3ccccc3n2)cc1 | 94% | – | Inhibition (Mus musculus [15]): 48%; inhibition [16]: < 10% |
